Assay results from ChEMBL document CHEMBL1135455, “3-Aminopyrrolidinone farnesyltransferase inhibitors: design of macrocyclic compounds with improved pharmacokinetics and excellent cell potency” (J Med Chem, 2002).

Key:
[1] = target: Geranylgeranyl transferase type I (Homo sapiens, UniProt P49354+P53609); assay: Inhibitory activity against geranylgeranyl transferase; format: protein-complex assay
[2] = target: T1, Protein farnesyltransferase (Rattus norvegicus, UniProt Q02293+Q04631); assay: Inhibition of Farnesyltransferase in H-ras-transformed Rat cells by radiotracer assay (CRAFTI)
[3] = target: T2, Protein farnesyltransferase (Homo sapiens, UniProt P49354+P49356); assay: Inhibition of human farnesyltransferase in an enzyme assay.
[4] = target: T1, Protein farnesyltransferase; assay: Inhibition of Farnesyltransferase in cells, evaluated in a radiotracer assay for farnesyltransferase inhibition (CRAFTI), in cultured H-ras-transformed Rat cells
[5] = Pharmacokinetic data for dose given to dogs intravenously (oral PK study in parentheses); format: ADME, organism-based, Canis lupus familiaris; details: dog, in vivo
In short: (§1)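 Dogs, two per compound, dosed intravenously in DMSO or orally as a 0.5% methocellulose suspension. Some compounds were given intravenously as a cassette with five other compounds. Plasma levels were quantitated by LCMS.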

[6] = Pharmacokinetic data at 1 mg/kg dose given to dogs intravenously; format: ADME, organism-based, Canis lupus familiaris; design: dose 1 mg/kg, route intravenous; details: dog, iv; in short: as §1
[7] = Oral bioavailability of active FTIs in dogs; format: ADME, organism-based, Canis lupus familiaris; details: dog, in vivo
[8] = suboptimal plasma half-life caused a10% prolongation of QTc interval in dogs at a plasma level of […]; format: ADME, organism-based, Canis lupus familiaris; details: dog
[9] = target: T3, Cytochrome P450 3A4 (Homo sapiens, UniProt P08684); assay: (§2) Inhibition of human Cytochrome P450 3A4 by macrocycles
T3 sequence (P08684 whole entry): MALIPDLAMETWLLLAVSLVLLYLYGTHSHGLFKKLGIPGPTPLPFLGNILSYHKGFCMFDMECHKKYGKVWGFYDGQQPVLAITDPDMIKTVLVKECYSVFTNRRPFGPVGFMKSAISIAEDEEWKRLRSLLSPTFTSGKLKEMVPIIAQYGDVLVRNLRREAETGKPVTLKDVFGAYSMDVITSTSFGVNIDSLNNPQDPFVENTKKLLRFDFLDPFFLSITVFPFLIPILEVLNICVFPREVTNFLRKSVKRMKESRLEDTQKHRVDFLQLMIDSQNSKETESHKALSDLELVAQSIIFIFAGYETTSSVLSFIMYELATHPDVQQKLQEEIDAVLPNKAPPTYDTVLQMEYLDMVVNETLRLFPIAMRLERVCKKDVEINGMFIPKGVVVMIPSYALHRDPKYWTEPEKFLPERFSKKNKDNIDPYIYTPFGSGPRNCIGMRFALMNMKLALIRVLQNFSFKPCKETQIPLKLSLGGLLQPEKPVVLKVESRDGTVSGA

[10] = target: T3, Cytochrome P450 3A4; assay: Inhibition of dog Cytochrome P450 3A by macrocycles
[11] = Pharmacokinetic data at 0.5 mg/kg dose given to dogs intravenously.; format: ADME, organism-based, Canis lupus familiaris; design: dose 0.5 mg/kg, route intravenous; details: dog, iv; for half-life / Vd: in vivo; for Vd: read-out: Vdss; for clearance: plasma, read-out: Clp
In short: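 Compound was given intravenously in DMSO to two dogs, in some cases as a mixture with five other compounds. Plasma levels were measured by LC-MS.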

[12] = target: T2, Protein farnesyltransferase; assay: Inhibition of HDJ2 farnesylation in PSN-1 cells over 7 hr assay; format: functional, cell-based
[13] = target: T2, Protein farnesyltransferase; assay: Inhibition of HDJ2 farnesylation in PSN-1 cells over 7 hr assay in the presence of 50% human serum; format: functional, cell-based
[14] = Bioavailability in dog (dose 1 mg/kg i.v.); details: in vivo, iv
[15] = Clearance in dog (dose 1 mg/kg i.v.); details: plasma, iv
[16] = target: T2, Protein farnesyltransferase; assay: Inhibition of Farnesyltransferase at 10 pM enzyme concentration
[17] = target: T2, Protein farnesyltransferase; assay: Inhibition of HDJ2 farnesylation in PSN-1 cells over 7 hr assay in the presence of 50% human serum.; format: functional, cell-based
[18] = target: T3, Cytochrome P450 3A4; assay: as §2; format: ADME
In short: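 Pooled liver microsomes, dog (7) or human (8, 9), at 0.25 mg protein/mL were incubated 10 min with 75 µM testosterone and an NADPH-generating system, with or without compound (0.05-100 µM). 6β-Hydroxytestosterone was quantified by LC-MS/MS against a cortisone internal standard. IC50 was taken from product formed relative to the control incubation.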

[19] = target: T2, Protein farnesyltransferase; assay: Inhibition of Farnesyltransferase at 10 pM enzyme concentration; remark: listed apart in the source
[20] = target: Voltage-gated inwardly rectifying potassium channel KCNH2 (Homo sapiens, UniProt Q12809); assay: Inflection point affinity for binding to K+ channel HERG.; details: IP
Chain of Voltage-gated inwardly rectifying potassium channel KCNH2 (Q12809 whole entry): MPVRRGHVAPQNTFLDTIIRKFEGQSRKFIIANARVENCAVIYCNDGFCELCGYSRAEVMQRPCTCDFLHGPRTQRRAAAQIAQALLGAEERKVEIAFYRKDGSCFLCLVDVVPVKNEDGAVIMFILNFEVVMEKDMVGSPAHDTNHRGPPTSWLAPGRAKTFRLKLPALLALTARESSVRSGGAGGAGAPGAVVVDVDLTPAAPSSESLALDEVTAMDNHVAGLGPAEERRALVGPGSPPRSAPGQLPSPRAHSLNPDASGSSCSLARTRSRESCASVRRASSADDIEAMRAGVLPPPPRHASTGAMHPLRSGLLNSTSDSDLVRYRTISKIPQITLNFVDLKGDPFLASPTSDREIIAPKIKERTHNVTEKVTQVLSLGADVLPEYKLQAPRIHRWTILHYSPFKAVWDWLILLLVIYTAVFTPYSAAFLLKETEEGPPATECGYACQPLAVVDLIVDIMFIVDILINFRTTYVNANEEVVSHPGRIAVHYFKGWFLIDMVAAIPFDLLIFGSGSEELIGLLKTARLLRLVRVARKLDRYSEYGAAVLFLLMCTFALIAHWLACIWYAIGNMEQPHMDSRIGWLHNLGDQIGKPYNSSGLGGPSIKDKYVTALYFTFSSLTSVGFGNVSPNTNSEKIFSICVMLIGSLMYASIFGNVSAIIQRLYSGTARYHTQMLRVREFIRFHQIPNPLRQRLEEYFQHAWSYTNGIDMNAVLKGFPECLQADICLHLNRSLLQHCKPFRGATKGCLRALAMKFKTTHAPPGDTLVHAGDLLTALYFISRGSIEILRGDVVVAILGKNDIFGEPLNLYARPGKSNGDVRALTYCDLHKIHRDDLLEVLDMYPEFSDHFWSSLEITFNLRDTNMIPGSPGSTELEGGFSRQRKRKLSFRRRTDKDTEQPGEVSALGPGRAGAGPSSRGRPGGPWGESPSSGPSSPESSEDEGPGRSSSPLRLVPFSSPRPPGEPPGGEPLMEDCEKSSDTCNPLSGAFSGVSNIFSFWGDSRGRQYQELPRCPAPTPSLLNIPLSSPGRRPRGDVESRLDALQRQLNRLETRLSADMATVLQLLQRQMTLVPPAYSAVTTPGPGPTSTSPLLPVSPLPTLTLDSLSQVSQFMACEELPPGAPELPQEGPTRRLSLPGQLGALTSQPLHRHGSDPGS

| Structure (SMILES) | IC50 [1] [nM] | IC50 [3] [nM] | IC50 [4] [nM] | half-life [11] [min] | Vd [11] [L/kg] | clearance [11] [mL/min/kg] | other results |
| --- | --- | --- | --- | --- | --- | --- | --- |
| N#Cc1ccc2cc1Oc1cccc(c1)C(c1ccccc1)N1CCC(NCc3cncn3C2)C1=O (single isomer, unassigned; diastereomer B) | 5800 | 10 |  |  |  |  | IC50 [2]: 34 nM |
| N#Cc1ccc2cc1Oc1cccc(c1)C(c1cccc(Cl)c1)N1CCC(NCc3cncn3C2)C1=O (single isomer, unassigned; diastereomer A) | 820 | 25 |  |  |  |  | IC50 [2]: 210 nM |
| CC1c2ccc(C#N)c(c2)Oc2cccc(c2)CN2CCC(NCc3cncn31)C2=O (single isomer, unassigned; diastereomer A) | > 20000 | 170 | 74 |  |  |  |  |
| N#Cc1ccc(Cn2cncc2CN[C@H]2CCN(Cc3cccc(Cl)c3)C2=O)cc1 |  |  |  |  |  |  | bioavailability [5]: 81%; half-life ([6]; in vivo): 66 min; Vd ([6]; in vivo, read-out: Vdss): 0.45 L/kg; clearance ([6]; plasma, read-out: Clp): 5.8 mL/min/kg; bioavailability [7]: 81%; half-life [8]: 66 min; IC50 [9]: 1 µM |
| N#Cc1ccc2cc1Oc1ccc3c(c1)[C@H](CC3)N1CC[C@@H](NCc3cncn3C2)C1=O |  |  | 41 | 252 | 0.5 | 1.3 | IC50 [9]: 2.8 µM; IC50 [10]: 14.8 µM |
| N#Cc1ccc2cc1Oc1ccc3c(c1)[C@@H](CCC3)N1CC[C@@H](NCc3cncn3C2)C1=O [(1R,5R)-30-OXO-19-OXA-2,6,10,12-TETRAAZAHEXACYCLO[18.6.2.1^{2,5}.1^{14,18}.0^{8,12}.0^{23,27}]TRIACONTA-8,10,14(29),15,17,20(28),21,23(27)-OCTAENE-17-CARBONITRILE (STRUCTURAL MIX)] | 390 | < 1 | 0.054 | 28.8 | 0.36 | 7.3 | EC50 [12]: 0.18 nM; EC50 [13]: 0.25 nM |
| N#Cc1ccc2cc1Oc1ccc3c(c1)[C@@H](CCO3)N1CC[C@@H](NCc3cncn3C2)C1=O |  |  | 0.063 |  |  |  | Vd [14]: 0.34 L/kg; half-life [14]: 54 min; clearance [15]: 5.5 mL/min/kg |
| N#Cc1ccc2cc1Oc1ccc3cccc(c3c1)N1CCC(NCCc3cncn3C2)C1=O (stereo in doubt; 66) |  |  | 0.32 |  |  |  | IC50 [16]: 0.19 nM; Vd [14]: 0.57 L/kg; bioavailability [14]: 92%; half-life [14]: 120 min; EC50 [17]: 7.5 nM; clearance [15]: 3.9 mL/min/kg; IC50 [9]: 6 µM; EC50 [12]: 4.3 nM; IC50 [10]: 0.6 µM |
| CC1c2ccc(C#N)c(c2)Oc2cccc(c2)CN2CCC(NCc3cncn31)C2=O (single isomer, unassigned; diastereomer B) |  | 1.9 | 0.87 | 46.8 | 0.69 | 12 | IC50 [10]: 6.1 µM |
| CN1Cc2cncn2Cc2ccc(C#N)c(c2)Oc2ccc3cccc(c3c2)N2CCC1C2=O (stereo unspecified) | 2200 | 4.9 | 39 | 606 | 0.21 | 0.26 | IC50 [9]: 5 µM |
| N#Cc1ccc2cc1Oc1ccc3cccc(c3c1)N1CC[C@H](NC(=O)Cc3cncn3C2)C1=O |  |  | 6.8 | 102 | 0.19 | 1.5 | IC50 [18]: 8.1 µM |
| N#Cc1ccc2cc1Oc1ccc3cccc(c3c1)N1CCN(CC1=O)Cc1cncn1C2 |  |  | 0.29 |  |  |  |  |
| N#Cc1ccc2cc1Oc1cccc(c1)C(c1cccc(Cl)c1)N1CCC(NCc3cncn3C2)C1=O (single isomer, unassigned; diastereomer B) | 7000 | 2.5 | 200 |  |  |  |  |
| N#Cc1ccc2cc1Oc1ccc3c(c1)[C@H](CC3)N1CC[C@H](NCc3cncn3C2)C1=O |  |  | 93 |  |  |  |  |
| N#Cc1ccc2cc1Oc1ccc3cccc(c3c1)N1CC[C@H](NCc3cncn3C2)C1=O |  |  | 3.8 |  |  |  | EC50 [17]: 130 nM; EC50 [12]: 48 nM |
| N#Cc1ccc2cc1Oc1cccc(c1)-c1ccccc1N1CCC(NCc3cncn3C2)C1=O (stereo unspecified) | 810 | 1.3 | 0.032 | 52.8 | 0.61 | 8 | EC50 [17]: 0.58 nM; IC50 [9]: < 0.05 µM; EC50 [12]: 0.67 nM; IC50 [19]: 0.06 nM |
| N#Cc1ccc2cc1Oc1cccc(c1)CN1CC[C@@H](NCc3cncn3C2)C1=O |  |  | 0.66 |  |  |  | IC50 [16]: 2 nM; EC50 [12]: 6.1 nM; EC50 [13]: 13 nM |
| N#Cc1ccc2cc1Oc1ccc(Br)c(c1)CN1CCC(NCc3cncn3C2)C1=O (stereo unspecified) | 9200 | 1.4 | 0.19 | 96 | 0.53 | 3.2 | EC50 [17]: 1 nM; IC50 [9]: 6.1 µM; EC50 [12]: 1.6 nM |
| N#Cc1ccc2cc1Oc1ccc3c(c1)[C@@H](CCC3)N1CC[C@H](NCc3cncn3C2)C1=O | 2200 | 1.5 | 0.21 |  |  |  | EC50 [17]: 4.4 nM; EC50 [12]: 3 nM |
| N#Cc1ccc2cc1Oc1ccc3c(c1)[C@@H](CC3)N1CC[C@@H](NCc3cncn3C2)C1=O |  |  | 0.22 | 102 | 0.27 | 2.1 | IC50 [9]: 6.6 µM; IC50 [10]: 10.4 µM |
| CN1CCc2cncn2Cc2ccc(C#N)c(c2)Oc2ccc3cccc(c3c2)N2CC[C@@H]1C2=O |  |  | 0.57 |  |  |  |  |
| N#Cc1ccc2cc1Oc1ccc3cccc(c3c1)N1CCC(NCCc3cncn3C2)C1=O (stereo in doubt; 67) |  |  | 0.44 |  |  |  |  |
| CN1CCc2cncn2Cc2ccc(C#N)c(c2)Oc2ccc3cccc(c3c2)N2CC[C@H]1C2=O |  |  | 0.21 | 114 | 0.25 | 1.4 |  |
| N#Cc1ccc2cc1Oc1cc(Cl)cc(c1)CN1CCC(NCc3cncn3C2)C1=O (stereo unspecified) | > 20000 | 23 |  |  |  |  | IC50 [2]: 6.4 nM |
| N#Cc1ccc2cc1Oc1cccc(c1)C(c1ccccc1)N1CCC(NCc3cncn3C2)C1=O (stereo in doubt; 26A) | 1600 | 58 | 230 |  |  |  |  |
| N#Cc1ccc2cc1Oc1cccc(c1)CN1CC[C@H](NCc3cncn3C2)C1=O |  | 54 |  |  |  |  | IC50 [2]: 13 nM |
| N#Cc1ccc2cc1Oc1ccc3cccc(c3c1)N1CC[C@@H](NCc3cncn3C2)C1=O |  | 1.6 | 4.4 |  |  |  |  |
| N#Cc1ccc2cc1Oc1ccc3c(c1)[C@@H](CCO3)N1CC[C@H](NCc3cncn3C2)C1=O |  |  | 1.8 |  |  |  |  |
| CN1Cc2cncn2Cc2ccc(C#N)c(c2)Oc2ccc3c(c2)C(CC3)N2CCC1C2=O (stereo unspecified) | > 20000 | 1.4 | 0.64 |  |  |  | IC50 [20]: 2600 nM |
| N#Cc1ccc2cc1Oc1ccc3cccc(c3c1)N1CC[C@@H](NC(=O)Cc3cncn3C2)C1=O |  |  | 13 |  |  |  |  |
